ChEMBL document CHEMBL1134682, “A novel series of 2,6,7-substituted 2,3-dihydro-1,4-benzodioxin and 2,6,7-substituted 1,4-benzodioxin derivatives as lipid peroxidation inhibitors. Structure-activity relationships for high inhibition of human low-density lipoprotein peroxidation” (J Med Chem, 2001)
Calls of active or inactive are those of the source. No cut-off for these calls is given here.

Legend:
Rattus norvegicus = species on record: Rattus norvegicus; test: Inhibitory concentration against KCl induced rat thoracic aorta contraction; type: functional
In short: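 Isolated rat aorta was contracted with hyperpotassic KCl (60 mM). Inhibition of contraction was measured over eight increasing concentrations (10⁻⁸ to 3 × 10⁻⁵ M), each in duplicate, on two preparations. IC50 came from the concentration–response curve by linear regression.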

Homo sapiens [1] = species on record: Homo sapiens; test: Concentration inhibiting 50% of the copper induced lipid peroxidation determined using the thiobarbituric acid reactive substance and expressed as an MDA equivalent; type: functional
In short: (§1)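 Human LDL was isolated by ultracentrifugation (1.019 < d < 1.063) from pooled EDTA (0.04%) plasma of healthy normolipidemic donors. Oxidation was driven by Cu²⁺ for 3 h at 37 °C, with compounds in DMSO added just before. TBARS was read by the Yagi method as MDA equivalents. Ten concentrations from 10⁻⁷ to 10⁻³ M were run in duplicate, with IC50 by linear regression. A ratio versus probucol corrected for LDL batch.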

Homo sapiens [2] = species on record: Homo sapiens; test: Tested for the activity ratio versus probucol; type: functional; in short: as §1
Mus musculus [3] = test: Compound was tested for the time before the first gasps after ip administration of 20 mg/kg in hypoxia test; type: functional; settings: route intraperitoneal
In short: (§2)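 Male Swiss CD1 mice (25–30 g) were housed 1 week at 20–22 °C, 55% humidity, 12/12 light cycle. Compound was given ip 30 min before placing each mouse in a small box flushed with 96% N₂/4% O₂ at 12 L/min. Read-out was the time until the first gasps. Vincamine was the reference.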

Mus musculus [4] = test: Compound was tested for the time before the first gasps after ip administration of 2.5 mg/kg in hypoxia test; inactive; type: functional, organism-based; parameters: dose 2.5 mg/kg; in short: as §2
Mus musculus [5] = test: Compound was tested for change in the LDL-VLDL fraction after (po) administration of 300 mg/kg in mice; type: functional
In short: (§3)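 Groups of six mice were made hypercholesterolaemic by a high-cholesterol, cholic-acid diet for 7 days. Compound was dosed po, half on day 6 and half on day 7, then mice were fasted overnight without food or water. Serum total cholesterol and heparin-precipitated LDL-VLDL were compared with hypercholesterolaemic controls.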

Mus musculus [6] = test: Compound was tested for change in the LDL-VLDL fraction after (po) administration of 100 mg/kg in mice; type: functional; in short: as §3
Mus musculus [7] = test: Compound was tested for the time before the first gasps after ip administration of 1 mg/kg in hypoxia test; type: functional; settings: route intraperitoneal; in short: as §2
Mus musculus [8] = test: Compound was tested for change in the total cholesterol after (po) administration of 100 mg/kg in mice; type: functional; in short: as §3
Mus musculus [9] = test: Compound was tested for the time before the first gasps after ip administration of 2.5 mg/kg in hypoxia test; type: functional; settings: route intraperitoneal; in short: as §2
Mus musculus [10] = test: Compound was tested for change in the total cholesterol after (po) administration of 300 mg/kg in mice; type: functional; in short: as §3
Homo sapiens [11] = species on record: Homo sapiens; test: Concentration inhibiting 50% of the copper induced lipid peroxidation determined using th e thiobarbituric acid reactive substance and expressed as an MDA equivalent; Peroxidant; type: functional; in short: as §1
Homo sapiens [12] = species on record: Homo sapiens; test: Concentration inhibiting 50% of the copper induced lipid peroxidation determined using th e thiobarbituric acid reactive substance and expressed as an MDA equivalent; type: functional; in short: as §1
Homo sapiens [13] = species on record: Homo sapiens; test: Compound was tested for the activity ratio versus probucol; type: functional; in short: as §1

Row | IC50 (Rattus norvegicus) [µM] | IC50 (Homo sapiens [1]) [µM] | Compound | Ratio (Homo sapiens [2]) | other results
1 | 0.27 |  | Fc1ccc(C(c2ccc(F)cc2)N2CCN(C/C=C/c3ccccc3)CC2)cc1 [FLUNARIZINE] |  | 
2 | 1.8 |  | O=C(C1=COc2ccccc2O1)N1CCN(C(c2ccc(F)cc2)c2ccc(F)cc2)CC1 |  | 
3 |  | 1.7 | COc1ccc(CN2CCN(C(=O)C3COc4ccc(O)cc4O3)CC2)c(OC)c1OC (configuration not stated) | 3 | 
4 | 3.1 | 1 | CC(C)(C)c1cc2c(cc1O)OC=C(C(=O)N1CCN(C(c3ccc(F)cc3)c3ccc(F)cc3)CC1)O2 | 5 | 
5 |  |  | CC[C@]12CCCN3CCc4c(n(c5ccccc45)[C@@](O)(C(=O)OC)C1)[C@@H]32 [VINCAMINE] |  | Time (Mus musculus [3]): 147 s; IA (Mus musculus [4]): inactive
6 | 0.57 | 1 | Oc1ccc2c(c1)OC=C(CN1CCN(C(c3ccc(F)cc3)c3ccc(F)cc3)CC1)O2 | 5 | Change (Mus musculus [5]): -52%; Time (Mus musculus [3]): 60 s; Change (Mus musculus [6]): -35%; Time (Mus musculus [7]): 78 s; Change (Mus musculus [8]): -33%; Time (Mus musculus [9]): 65 s; Change (Mus musculus [10]): -48%
7 |  | 3 | COc1ccc(CN2CCN(C(=O)C3=COc4ccc(O)cc4O3)CC2)c(OC)c1OC | 1.7 | 
8 |  | 35 | Nc1ccc2c(c1)OC=C(C(=O)N1CCN(C(c3ccc(F)cc3)c3ccc(F)cc3)CC1)O2 | 0.1 | 
9 | 3 | 3 | O=C(C1COc2cc(O)ccc2O1)N1CCN(C(c2ccc(F)cc2)c2ccc(F)cc2)CC1 (configuration not stated) | 1.7 | 
10 |  | 9 | Oc1ccc2c(c1)OC=C(C(=S)N1CCN(C(c3ccc(F)cc3)c3ccc(F)cc3)CC1)O2 | 0.5 | 
11 |  | 0.7 | O=C(C1=COc2ccc(O)cc2O1)N1CCN(C(c2ccc(F)cc2)c2ccc(F)cc2)CC1 | 2.9 | 
12 |  |  | O=C(Oc1ccc2c(c1)OC=C(C(=O)N1CCN(C(c3ccc(F)cc3)c3ccc(F)cc3)CC1)O2)c1cccnc1 |  | IC50 (Homo sapiens [11]): Peroxidant
13 |  |  | O=C(Nc1ccccc1)C1=COc2ccc(O)cc2O1 |  | IC50 (Homo sapiens [12]): 0.5 µM; Ratio (Homo sapiens [13]): 4
14 |  | 0.4 | CCCCN(C(=O)C1=COc2ccc(O)cc2O1)c1ccccc1 | 2 | 
15 |  | 0.5 | O=C(C1=COc2cc(O)ccc2O1)N1CCC(=C(c2ccc(F)cc2)c2ccc(F)cc2)CC1 | 2 | 
16 |  | > 100 | COc1ccc2c(c1)OC=C(C(=O)N1CCN(C(c3ccc(F)cc3)c3ccc(F)cc3)CC1)O2 | <0.005 | 
17 |  | < 0.1 | Oc1ccc2c(c1)OC=C(CN1CCC(=C(c3ccc(F)cc3)c3ccc(F)cc3)CC1)O2 | >45 | 
18 |  | 1 | CCCCN(C(=O)C1=COc2cc(O)ccc2O1)c1ccccc1 | 2 | 
19 | 0.56 | < 0.1 | O=C(C1=COc2cc(O)ccc2O1)N1CCN(C(c2ccc(F)cc2)c2ccc(F)cc2)CC1 | >45 | Time (Mus musculus [3]): 67 s; Time (Mus musculus [7]): 55 s; Time (Mus musculus [9]): 108 s; Change (Mus musculus [10]): -7%
20 |  |  | CC(C)(Oc1ccc(CCNC(=O)c2ccc(Cl)cc2)cc1)C(=O)O [BEZAFIBRATE] |  | Change (Mus musculus [6]): -20%; Change (Mus musculus [8]): -25%
21 | 2.2 | 0.2 | O=C(C1COc2ccc(O)cc2O1)N1CCN(C(c2ccc(F)cc2)c2ccc(F)cc2)CC1 (configuration not stated) | 10 | 
22 |  | 0.2 | CCCCN(C(=O)C1=COc2cc(O)c(C(C)(C)C)cc2O1)c1ccccc1 | 5 | 
